{"data": "Measured values pooled from the literature", "target": "Tyrosine-protein kinase Tec (TEC, Homo sapiens, UniProt P42680)", "Sequence (P42680 1-631, as in one of the studies)": "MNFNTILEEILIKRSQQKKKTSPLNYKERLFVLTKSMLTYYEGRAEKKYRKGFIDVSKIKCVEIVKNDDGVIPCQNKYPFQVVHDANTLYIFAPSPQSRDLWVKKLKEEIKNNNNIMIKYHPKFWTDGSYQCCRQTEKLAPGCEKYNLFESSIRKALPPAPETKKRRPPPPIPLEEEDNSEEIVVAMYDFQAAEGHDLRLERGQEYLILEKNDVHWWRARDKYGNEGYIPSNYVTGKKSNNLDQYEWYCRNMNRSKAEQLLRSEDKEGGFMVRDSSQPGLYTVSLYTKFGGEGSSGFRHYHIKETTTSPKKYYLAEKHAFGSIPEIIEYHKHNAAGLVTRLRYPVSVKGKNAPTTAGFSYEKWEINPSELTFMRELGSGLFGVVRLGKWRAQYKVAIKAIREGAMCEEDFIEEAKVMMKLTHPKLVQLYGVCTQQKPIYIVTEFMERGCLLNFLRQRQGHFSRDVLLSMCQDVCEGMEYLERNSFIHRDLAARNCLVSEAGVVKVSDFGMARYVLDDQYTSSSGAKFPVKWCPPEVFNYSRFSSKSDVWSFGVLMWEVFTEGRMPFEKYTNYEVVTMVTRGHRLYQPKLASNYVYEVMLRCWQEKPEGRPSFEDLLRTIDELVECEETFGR", "note": "Each line is one published result; the experiments were not run side by side."}
{"SMILES": "C[C@@]1(Cc2ccc(C#N)cc2)C(=O)N(c2cc(Cl)cc(Cl)c2)c2ncc(C(=O)NC3(c4nc(C5CCC5)no4)CC3)n21", "effect on": "cell-free assay", "method": "competition with immobilised ligand", "concentration": "1 µM", "remaining binding [%]": 92}
{"SMILES": "CN(c1nccc(-c2cnn3ncccc23)n1)C1CC1", "effect on": "binding", "concentration": "1 µM", "remaining binding [%]": 100}
{"SMILES": "COc1cnc(Nc2cccc(S(N)(=O)=O)c2)nc1N1CCN(c2ccccc2)CC1", "effect on": "binding", "method": "competition with immobilised ligand", "concentration": "1 µM", "remaining binding [%]": 85}
{"SMILES": "CN(C(=O)c1ccccc1)c1cc(N(C)c2ccc3c(c2)CCc2ccc(C(=O)NCCN4CCOCC4)cc2C3=O)ccc1F", "effect on": "cell-free assay", "method": "competition with immobilised ligand", "concentration": "1 µM", "remaining binding [%]": 100}
{"SMILES": "Cc1cnc(Nc2ccc(C(=O)N3CCC(N4CCCC4)CC3)cc2)nc1-c1cc2ccccc2s1", "effect on": "binding", "method": "competition with immobilised ligand", "concentration": "1 µM", "remaining binding [%]": 100}
{"SMILES": "CN(CCCC(F)(F)F)c1nccc(-c2cnn3ncccc23)n1", "effect on": "binding", "concentration": "1 µM", "remaining binding [%]": 97}
{"SMILES": "Nc1ncc2c(n1)-c1c([nH]c3ccc(C#CC4CC4)cc13)CCCC2", "effect on": "binding", "method": "competition with immobilised ligand", "concentration": "1 µM", "remaining binding [%]": 100}
{"SMILES": "FC(F)(F)Oc1cccc(-c2cnc3ccc(-c4ccncc4)nn23)c1", "effect on": "binding", "method": "competition with immobilised ligand", "concentration": "5 µM", "remaining binding [%]": 99}
{"SMILES": "COc1ccnn2ncc(-c3ccnc(N(C)C)n3)c12", "effect on": "binding", "concentration": "1 µM", "remaining binding [%]": 93}
{"SMILES": "CNC(=O)[C@@H]1CC[C@@H](n2c(-c3ccc4cnccc4c3)nc3ccc(C(=O)NCc4cccc(C(N)=O)c4)cc32)C1", "effect on": "binding", "method": "competition with immobilised ligand", "concentration": "1 µM", "remaining binding [%]": 100}
{"SMILES": "O=C(c1ccc(Nc2ncc(Cl)c(-c3ccc(Cl)s3)n2)cc1)N1CCC(N2CCCC2)CC1", "effect on": "binding", "method": "competition with immobilised ligand", "concentration": "1 µM", "remaining binding [%]": 100}
{"SMILES": "COc1ccc2c(O[C@@H]3C[C@H]4C(=O)N[C@]5(C(=O)O)CC5/C=C\\CCCCC[C@H](NC(=O)OC5CCCC5)C(=O)N4C3)cc(-c3csc(NC(=O)C(C)C)n3)nc2c1C (stereo partly drawn)", "effect on": "cell-free assay", "method": "competition with immobilised ligand", "concentration": "1 µM", "remaining binding [%]": 100}
{"SMILES": "O=C(c1ccc(Nc2ncc(Cl)c(-c3cc4ccccc4s3)n2)cc1)N1CCC(N2CCCC2)CC1", "effect on": "binding", "method": "competition with immobilised ligand", "concentration": "1 µM", "remaining binding [%]": 99}
{"SMILES": "O=C(NCC1CCOCC1)c1n[nH]cc1NC(=O)c1c(F)cccc1F", "effect on": "binding", "method": "competition with immobilised ligand", "concentration": "1 µM", "remaining binding [%]": 100}
{"SMILES": "C[C@@H](c1ccc(-n2cnc3c(N)ncnc32)cc1)N1CCc2nn(C)c(Cc3ccccc3)c2C1=O", "effect on": "binding", "method": "competition with immobilised ligand", "concentration": "0.1 µM", "remaining binding [%]": 63}
{"SMILES": "CCS(=O)(=O)c1cc2cc(C[C@@](O)(CC(C)(C)c3ccc(F)cc3C(N)=O)C(F)(F)F)[nH]c2cn1", "effect on": "cell-free assay", "method": "competition with immobilised ligand", "concentration": "1 µM", "remaining binding [%]": 100}
{"SMILES": "Cc1cnn2ncc(-c3ccnc(N(C)C)n3)c2c1", "effect on": "binding", "concentration": "1 µM", "remaining binding [%]": 100}
{"SMILES": "CCC(=O)N[C@H]1CC[C@@H](C(=O)N(C)c2ccc(-c3nc4ccccc4o3)cc2)C1", "effect on": "cell-free assay", "method": "competition with immobilised ligand", "concentration": "1 µM", "remaining binding [%]": 100}
{"SMILES": "N[C@H]1CCN(c2nccc(-c3cnn4ncccc34)n2)C1", "effect on": "binding", "concentration": "1 µM", "remaining binding [%]": 100}
{"SMILES": "CS(=O)(=O)c1cc(C2(NC(=O)c3cncc4c3cnn4-c3ccc(F)cc3)CC2)ccn1", "effect on": "cell-free assay", "method": "competition with immobilised ligand", "concentration": "1 µM", "remaining binding [%]": 99}
{"SMILES": "CN(C)c1nccc(-c2cnc3ncccn23)n1", "effect on": "binding", "concentration": "1 µM", "remaining binding [%]": 100}
